Here are results for 40 compounds from ChEMBL document CHEMBL1128183, “Hypoxia-selective agents derived from 2-quinoxalinecarbonitrile 1,4-di-N-oxides. 2” (1995).

Test [1] deals with V79. Put plainly: Concentration giving 1% of control V79 cells survival in hypoxia. It is filed as functional, Cricetulus griseus. The method, boiled down: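 V79 Chinese hamster lung fibroblasts, trypsinized from exponential monolayers into suspension (2 × 10^4 cells/mL, EMEM + 10% FBS + 10 mM HEPES), gassed with nitrogen 30 min before and throughout 2 h drug exposure; duplicate flasks per dose. Cells replated, colonies (>64 cells) counted after 7 days at 37 °C; dose-response curve gives micromolar dose for 1% of control survival.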

Test [2] can be described thus: Hypoxia cytotoxicity ratio (HCR), calculated by dividing the dose in air by the dose in hypoxia giving 1% control cell survival. It is filed as functional. A digest of the protocol:
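Suspension cultures of V79 cells gassed continuously with pure air or nitrogen (30 min pre-gassing, then 2 h exposure), two flasks per dose, DMSO and nitracrine 0.06 μM controls. Clonogenic survival from plating efficiency relative to control after 7-day colony growth; ratio = air dose over hypoxic dose each giving 1% control survival, from dose-response curves.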

Each structure is given as a SMILES string.

As for `N#Cc1c(N)[n+]([O-])c2ccc(Cl)cc2[n+]1[O-]`, the Potency in test [1] came to 9 µM. The HCR in test [2] is 150.
The corresponding values for `N#Cc1c(NCCCN2CCOCC2)[n+]([O-])c2cc(Cl)ccc2[n+]1[O-]` are 0.8 µM and above 125.
With `CCN(CC)CCNc1c(C#N)[n+]([O-])c2ccccc2[n+]1[O-]`, the Potency in test [1] worked out at 0.9 µM. Further, the HCR in test [2] is 120.
The corresponding values for `COc1ccc2c(c1)[n+]([O-])c(C#N)c(NCCCN(C)C)[n+]2[O-]` are 2 µM and 200.
The corresponding values for `CN(CCCNc1c(C#N)[n+]([O-])c2cc(Cl)ccc2[n+]1[O-])CCCNc1c(C#N)[n+]([O-])c2cc(Cl)ccc2[n+]1[O-]` are 0.7 µM and 10.
As for `N#Cc1c(NCCCn2ccnc2)[n+]([O-])c2ccc(Cl)cc2[n+]1[O-]`, the Potency in test [1] worked out at 2 µM. Further, the HCR in test [2] was above 50.
`N#Cc1c[n+]([O-])c2ccccc2[n+]1[O-]`: in test [1], the Potency stood at 5 µM. In addition, the HCR in test [2] is above 100.
On to `Cc1ccc2c(c1)[n+]([O-])c(C#N)c(NCCCN(C)C)[n+]2[O-]`, for which the Potency in test [1] was determined as 1 µM. For the same compound, in test [2], the HCR is recorded as 300.
The corresponding values for `CN(C)CCCNc1c(C#N)[n+]([O-])c2cc(F)ccc2[n+]1[O-]` are 0.6 µM and 170.
For `CN(C)CCCNc1c(C#N)[n+]([O-])c2cc(Cl)ccc2[n+]1[O-]`, in that order: 0.4 µM and 250.
Compound `N#Cc1c[n+]([O-])c2ccc(Cl)cc2[n+]1[O-]` displayed a Potency in test [1] of 3 µM. In addition, in test [2], the HCR is 30.
In turn, `Cc1c(C#N)[n+]([O-])c2ccccc2[n+]1[O-]` registered a Potency in test [1] of 10 µM. Further, the HCR in test [2] is 15.
For `N#Cc1c[n+]([O-])c2ccc(F)cc2[n+]1[O-]`, in that order: 2 µM and above 50.
As for `N#Cc1c(N)[n+]([O-])c2ccc(-c3ccc([N+](=O)[O-])cc3)cc2[n+]1[O-]`, in test [1], the Potency came to 4 µM. Besides, in test [2], the HCR is 15.
In turn, `N#Cc1c[n+]([O-])c2cc(F)c(F)cc2[n+]1[O-]` showed a Potency in test [1] of 0.3 µM. Also, the HCR in test [2] is given as 5.
In test [1], `CN(C)CCCNc1c(C#N)[n+]([O-])c2ccccc2[n+]1[O-]` yielded a Potency of 1 µM. Further, the HCR in test [2] was 300.
For `COc1cc2c(cc1Cl)[n+]([O-])cc(C#N)[n+]2[O-]`, in that order: 0.4 µM and above 50.
The corresponding values for `COc1ccc2c(c1)[n+]([O-])c(C#N)c[n+]2[O-]` are 5 µM and above 200.
For `CCN(CC)CCNc1c(C#N)[n+]([O-])c2cc(Cl)ccc2[n+]1[O-]`, in that order: 0.5 µM and 40.
`CN(C)CCNc1c(C#N)[n+]([O-])c2cc(Cl)ccc2[n+]1[O-]` displayed a Potency in test [1] of 0.3 µM. In test [2], the HCR is recorded as 100.
As to `CCN(CC)CCNc1c(C#N)[n+]([O-])c2cc(C)ccc2[n+]1[O-]`, the Potency in test [1] was determined as 3 µM. Moreover, the HCR in test [2] was 100.
The corresponding values for `N#Cc1c[n+]([O-])c2ccc(-c3ccc([N+](=O)[O-])cc3)cc2[n+]1[O-]` are 0.2 µM and 200.
Consider `N#Cc1c[n+]([O-])c2ccc(C(F)(F)F)cc2[n+]1[O-]`, for which the Potency in test [1] was determined as 6 µM. Also, the HCR in test [2] is given as 80.
In turn, `Cc1cc2c(cc1C)[n+]([O-])c(C#N)c[n+]2[O-]` had a Potency in test [1] of 14 µM. Besides, the HCR in test [2] is given as above 7.
In turn, `N#Cc1c(NCCCN2CCOCC2)[n+]([O-])c2ccc(Cl)cc2[n+]1[O-]` had a Potency in test [1] of 2 µM. Also, the HCR in test [2] is recorded as 300.
In test [1], `N#Cc1c(NCCO)[n+]([O-])c2ccc(Cl)cc2[n+]1[O-]` came in with a Potency of 4 µM. Besides, in test [2], the HCR is on record as 75.
On to `N#Cc1c(N)[n+]([O-])c2cc(F)c(F)cc2[n+]1[O-]`, for which the Potency in test [1] came out at 1 µM. Moreover, the HCR in test [2] is listed as below 10.
In turn, `N#Cc1c(N)[n+]([O-])c2ccccc2[n+]1[O-]` came in with a Potency in test [1] of 30 µM. In addition, the HCR in test [2] is on record as 80.
The corresponding values for `N#Cc1c(N)[n+]([O-])c2ccc(C(F)(F)F)cc2[n+]1[O-]` are 7 µM and 75.
For `CN(C)CCCNc1c(C#N)[n+]([O-])c2cc(C(F)(F)F)ccc2[n+]1[O-]`, in that order: 0.3 µM and 340.
`N#Cc1c(N)[n+]([O-])c2ccc(F)cc2[n+]1[O-]`: the Potency in test [1] is 15 µM. For the same compound, the HCR in test [2] is 100.
As for `COc1ccc2c(c1)[n+]([O-])c(C#N)c(N)[n+]2[O-]`, the Potency in test [1] amounted to 30 µM. Moreover, the HCR in test [2] is reported as above 10.
For `CCN(CC)CCNc1c(C#N)[n+]([O-])c2cc(OC)ccc2[n+]1[O-]`, in that order: 1 µM and 100.
With `N#Cc1c[n+]([O-])c2cc(Cl)c(Cl)cc2[n+]1[O-]`, in test [1], the Potency is 0.7 µM. Further, in test [2], the HCR is recorded as 10.
`COc1cc2c(cc1Cl)[n+]([O-])c(N)c(C#N)[n+]2[O-]` showed a Potency in test [1] of 10 µM. In addition, the HCR in test [2] is below 10.
As to `CCN(CC)CCNc1c(C#N)[n+]([O-])c2cc(F)ccc2[n+]1[O-]`, the Potency in test [1] is 0.4 µM. Further, the HCR in test [2] was 75.
With `CCN(CC)CCNc1c(C#N)[n+]([O-])c2cc(C(F)(F)F)ccc2[n+]1[O-]`, in test [1], the Potency worked out at 0.6 µM. Further, in test [2], the HCR is on record as 50.
The corresponding values for `Cc1ccc2c(c1)[n+]([O-])c(C#N)c[n+]2[O-]` are 6 µM and 200.
The corresponding values for `N#Cc1c(N)[n+]([O-])c2cc(Cl)c(Cl)cc2[n+]1[O-]` are 1 µM and 80.
On to `Nc1n[n+]([O-])c2ccccc2[n+]1[O-]` [TIRAPAZAMINE], for which the Potency in test [1] was found to be 30 µM. Moreover, the HCR in test [2] is 75.
